Results on seven molecules are retold here after PMC3010304 (Bioorganic & medicinal chemistry letters, 2010).

The test system of series [1] is A549 (human lung carcinoma). Kind of series: MTT cytotoxicity assay, A549. It is filed as cell-based. The note with it: 48 h.
Series [2] relates to MCF-7 (human breast cancer). As to the kind of experiment: MTT cytotoxicity assay, MCF-7. The following applies: 48 h. It counts as cell-based.
Another series deals with HIV-1IIIB. The note with it: HIV-1IIIB infected C8166 cell lines; cited from earlier work.
In the next series the test system is HIV-1NL4-3. Kind of series: HIV-1NL4-3 replication inhibition assay in MT-4 lymphocytes. The note with it: HIV-1NL4-3 infected MT-4 cells. It is filed as cell-based. A digest of the protocol: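 MT-4 cells infected with HIV-1 NL4-3 variants at a multiplicity of infection of 0.01, in a microtiter-plate replication screen.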
Series [3] concerns the target T1, rabbit muscle glycogen phosphorylase a (RMGPa) (Oryctolagus cuniculus, UniProt P00489).
T1 sequence (P00489 1-843): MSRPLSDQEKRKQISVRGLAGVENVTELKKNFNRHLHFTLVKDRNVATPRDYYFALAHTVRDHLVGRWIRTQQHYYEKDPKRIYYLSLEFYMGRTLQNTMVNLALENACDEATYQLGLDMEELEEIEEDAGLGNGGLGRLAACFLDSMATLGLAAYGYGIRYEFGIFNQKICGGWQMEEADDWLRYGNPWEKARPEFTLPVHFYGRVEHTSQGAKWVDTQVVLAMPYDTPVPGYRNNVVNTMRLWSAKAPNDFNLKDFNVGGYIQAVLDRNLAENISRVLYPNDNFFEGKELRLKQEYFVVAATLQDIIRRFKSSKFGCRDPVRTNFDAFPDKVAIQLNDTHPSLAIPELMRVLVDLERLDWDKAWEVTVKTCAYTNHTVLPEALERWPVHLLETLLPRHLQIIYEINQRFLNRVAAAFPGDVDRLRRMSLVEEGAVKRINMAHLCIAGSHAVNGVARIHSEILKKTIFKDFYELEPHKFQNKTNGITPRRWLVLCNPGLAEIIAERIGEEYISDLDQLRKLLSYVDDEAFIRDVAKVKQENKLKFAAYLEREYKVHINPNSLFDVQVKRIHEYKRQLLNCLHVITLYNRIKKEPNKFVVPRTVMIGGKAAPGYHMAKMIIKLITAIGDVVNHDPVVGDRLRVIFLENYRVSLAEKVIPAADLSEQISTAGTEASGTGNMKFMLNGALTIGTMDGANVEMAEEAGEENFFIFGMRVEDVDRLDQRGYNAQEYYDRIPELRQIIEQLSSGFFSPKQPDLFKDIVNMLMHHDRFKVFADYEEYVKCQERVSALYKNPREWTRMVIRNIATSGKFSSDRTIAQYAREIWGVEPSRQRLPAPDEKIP
Kind of series: Inhibition of rabbit muscle glycogen phosphorylase a. It is filed as biochemical. The following applies: for GP inhibitory potency relative to betulin (3): fold more potent than 3.

Series [4] relates to PC3 (human prostate cancer). Kind of series: MTT cytotoxicity assay, PC3. It counts as cell-based. The note with it: 48 h, means of three experiments, NA = no activity.

In the case of `C=C(C)[C@@H]1CC[C@]2(C(=O)O)CC[C@]3(C)[C@H](CC[C@@H]4[C@@]5(C)[C@H](C(=O)O)[C@H](O)C(C)(C)[C@@H]5CC[C@]43C)[C@@H]12` [Compound 1, Epiceanothic acid], in series [1], the “decrease of cytotoxic activity against A549 compared with 12” value was “more than 20 fold”. In series [2], the “decrease of cytotoxic activity against MCF-7 compared with 12” value is given as “more than 20 fold”. Moreover, the “EC50, anti-HIV-1 replication activity” value in the series on HIV-1IIIB was < 0.064 µg/mL.

As for `C=C(C)[C@@H]1CC[C@]2(C(=O)O)CC[C@]3(C)[C@H](CC[C@@H]4[C@@]5(C)[C@@H](C(=O)O)[C@H](O)C(C)(C)[C@@H]5CC[C@]43C)[C@@H]12` [Compound 2a, ceanothic acid], the “anti-HIV-1 activity (result in words)” value in the series on HIV-1NL4-3 was “no anti-HIV-1 activity”.

As for `C=C(C)[C@@H]1CC[C@]2(CO)CC[C@]3(C)[C@H](CC[C@@H]4[C@@]5(C)CC[C@H](O)C(C)(C)[C@@H]5CC[C@]43C)[C@@H]12` [Compound 3, betulin], the “anti-HIV-1 activity (result in words)” value in the series on HIV-1NL4-3 is on record as “did not exhibit significant antiviral activity”.

As to `C=C(C)[C@@H]1CC[C@]2(COC(c3ccccc3)(c3ccccc3)c3ccccc3)CC[C@]3(C)[C@H](CC[C@@H]4[C@@](C)(CC(=O)O)[C@H](C(C)(C)C(=O)O)CC[C@]43C)[C@@H]12` [Compound 5], the “GP inhibitory potency relative to betulin (3)” value in series [3] is on record as ~200 fold. Moreover, the “GP inhibitory potency relative to compound 6” value in series [3] (fold more potent than 6) is reported as 14 fold.

In the case of `C=C(C)[C@@H]1CC[C@]2(COC(c3ccccc3)(c3ccccc3)c3ccccc3)CC[C@]3(C)[C@H](CC[C@@H]4[C@@](C)(CC(=O)OC)[C@H](C(C)(C)C(=O)OC)CC[C@]43C)[C@@H]12` [Compound 6], in series [3], the “GP inhibitory potency relative to betulin (3)” value came to 14 fold.

For `C=C(C)[C@@H]1CC[C@]2(COC(c3ccccc3)(c3ccccc3)c3ccccc3)CC[C@]3(C)[C@H](CC[C@@H]4[C@@]5(C)[C@H](C(=O)OC)[C@H](O)C(C)(C)[C@@H]5CC[C@]43C)[C@@H]12` [Compound 8], in series [4], the “IC50 ±SD, cytotoxic activity, PC3” value is “inactive”.

In the case of `C=C(C)[C@@H]1CC[C@]2(COC(c3ccccc3)(c3ccccc3)c3ccccc3)CC[C@]3(C)[C@H](CC[C@@H]4[C@@]5(C)[C@H](C(=O)OC)[C@H](OC(C)=O)C(C)(C)[C@@H]5CC[C@]43C)[C@@H]12` [Compound 9], the “IC50 ±SD, cytotoxic activity, PC3” value in series [4] is “inactive”.
